Measurements as given in ChEMBL document CHEMBL4261600 (Eur J Med Chem, 2018).

Tests used:
[1] = biological target: Calcium/calmodulin-dependent protein kinase kinase 1 (Homo sapiens) (UniProt Q8N5S9); assay: Binding affinity to wild-type human partial length CAMKK1 (R65 to E414 residues) expressed in bacterial expression system assessed as remaining unbound target protein level at 1000 nM by Kinomescan method relative to control
[2] = system: Tyrosine-protein kinase ABL1 (Homo sapiens), P00519 [T315I]; assay: Binding affinity to human phosphorylated ABL1 T315I mutant (S229 to K512 residues) expressed in mammalian expression system assessed as remaining unbound target protein level at 1000 nM by Kinomescan method relative to control
Outline: (§1)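 Single-point competition binding screen across a panel of 468 kinases and mutants, with the inhibitor at 1 μM. Binding is read out as percent of a DMSO control, and targets below 1 percent control were classed as strong binders.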

[3] = biological target: Serine/threonine-protein kinase 26 (Homo sapiens) (UniProt Q9P289); assay: Binding affinity to wild-type human full length MST4 (M1 to P416 residues) expressed in mammalian expression system assessed as remaining unbound target protein level at 1000 nM by Kinomescan method relative to control; outline: as §1
Serine/threonine-protein kinase 26 (Homo sapiens), sequence (Q9P289 2-416 limits assumed): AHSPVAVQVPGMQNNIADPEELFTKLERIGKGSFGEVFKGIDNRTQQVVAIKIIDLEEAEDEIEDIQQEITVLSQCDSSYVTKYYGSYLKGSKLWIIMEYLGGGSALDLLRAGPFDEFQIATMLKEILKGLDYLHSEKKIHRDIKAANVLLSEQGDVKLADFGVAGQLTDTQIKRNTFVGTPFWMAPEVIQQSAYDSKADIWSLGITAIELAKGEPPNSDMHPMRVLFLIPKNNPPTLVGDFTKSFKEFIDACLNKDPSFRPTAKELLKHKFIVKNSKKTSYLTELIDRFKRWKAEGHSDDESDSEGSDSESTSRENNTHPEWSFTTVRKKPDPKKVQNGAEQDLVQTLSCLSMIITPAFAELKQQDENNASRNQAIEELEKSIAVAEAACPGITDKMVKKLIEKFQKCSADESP

[4] = system: Epidermal growth factor receptor (Homo sapiens), P00533 [L858R]; assay: Binding affinity to human partial length EGFR L858R mutant (R669 to V1011 residues) expressed in bacterial expression system assessed as remaining unbound target protein level at 1000 nM by Kinomescan method relative to control
Outline: (§2)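 KINOMEscan competition-binding profiling across the panel of 468 kinases and mutants, with inhibitor tested at 1 μM. Binding is expressed as percent of control, with DMSO as the reference control.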

[5] = biological target: Serine/threonine-protein kinase PLK4 (Homo sapiens) (UniProt O00444); assay: Binding affinity to wild-type human partial length PLK4 (M1 to S273 residues) expressed in mammalian expression system assessed as remaining unbound target protein level at 1000 nM by Kinomescan method relative to control
[6] = biological target: Leukocyte tyrosine kinase receptor (Homo sapiens) (UniProt P29376); assay: Binding affinity to wild-type human partial length LTK (P422 to S744 residues) expressed in bacterial expression system assessed as remaining unbound target protein level at 1000 nM by Kinomescan method relative to control
Outline: (§3)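 KINOMEscan binding panel of 468 kinases/mutants. Inhibitor was tested at a single concentration of 1 μM. Binding is reported as percent of control, defined relative to a DMSO control.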

[7] = biological target: Mitogen-activated protein kinase kinase kinase 15 (Homo sapiens) (UniProt Q6ZN16); assay: Binding affinity to wild-type human partial length MAP3K15 (T625 to L932 residues) expressed in mammalian expression system assessed as remaining unbound target protein level at 1000 nM by Kinomescan method relative to control
Mus musculus = assay: Toxicity in nu/nu mouse xenografted with MV4-11 cells assessed as effect on body weight at 10 to 30 mg/kg, po administered via gavage for 21 days measured every day during compound dosing; assay type: organism-based; settings: in vivo, 504 h
[8] = system: Mast/stem cell growth factor receptor Kit (Homo sapiens), P10721 [D816V]; assay: Binding affinity to human partial length KIT D816V mutant (I571 to D952 residues) expressed in bacterial expression system assessed as remaining unbound target protein level at 1000 nM by Kinomescan method relative to control; outline: as §2
CDK8/Cyclin C = CDK8/Cyclin C (Homo sapiens, UniProt P49336); assay: Inhibition of recombinant full length His-tagged human CDK8/CyclinC expressed in baculovirus expression system
CDK8/Cyclin C, sequence (P49336 whole entry, the tested form may be a part): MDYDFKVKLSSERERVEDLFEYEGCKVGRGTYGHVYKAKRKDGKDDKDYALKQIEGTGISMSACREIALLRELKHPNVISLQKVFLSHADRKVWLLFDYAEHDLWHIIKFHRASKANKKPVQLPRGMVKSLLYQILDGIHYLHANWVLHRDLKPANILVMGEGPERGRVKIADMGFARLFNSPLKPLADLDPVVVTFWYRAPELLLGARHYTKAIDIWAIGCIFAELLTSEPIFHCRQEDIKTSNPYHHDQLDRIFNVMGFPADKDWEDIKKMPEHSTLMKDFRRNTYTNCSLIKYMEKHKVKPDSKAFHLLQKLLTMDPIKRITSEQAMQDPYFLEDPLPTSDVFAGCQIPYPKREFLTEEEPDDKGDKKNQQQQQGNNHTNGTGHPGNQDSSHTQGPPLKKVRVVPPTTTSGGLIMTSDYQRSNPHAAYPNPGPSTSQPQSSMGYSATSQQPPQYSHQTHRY
CDK8/Cyclin C, sequence (P24863 whole entry, further chain, the tested form may be a part): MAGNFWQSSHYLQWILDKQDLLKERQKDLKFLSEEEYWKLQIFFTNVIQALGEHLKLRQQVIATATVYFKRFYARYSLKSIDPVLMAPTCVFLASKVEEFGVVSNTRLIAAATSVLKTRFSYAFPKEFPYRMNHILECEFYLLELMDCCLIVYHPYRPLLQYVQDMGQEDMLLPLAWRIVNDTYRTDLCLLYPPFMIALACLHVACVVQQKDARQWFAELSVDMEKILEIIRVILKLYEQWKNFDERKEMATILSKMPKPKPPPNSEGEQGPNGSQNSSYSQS

[9] = biological target: Casein kinase II subunit alpha (Homo sapiens) (UniProt P68400); assay: Binding affinity to wild-type human full length CSNK2A1 (M1 to Q391 residues) expressed in mammalian expression system assessed as remaining unbound target protein level at 1000 nM by Kinomescan method relative to control
Casein kinase II subunit alpha (Homo sapiens), sequence (P68400 whole entry, looked up, the tested form may be a part): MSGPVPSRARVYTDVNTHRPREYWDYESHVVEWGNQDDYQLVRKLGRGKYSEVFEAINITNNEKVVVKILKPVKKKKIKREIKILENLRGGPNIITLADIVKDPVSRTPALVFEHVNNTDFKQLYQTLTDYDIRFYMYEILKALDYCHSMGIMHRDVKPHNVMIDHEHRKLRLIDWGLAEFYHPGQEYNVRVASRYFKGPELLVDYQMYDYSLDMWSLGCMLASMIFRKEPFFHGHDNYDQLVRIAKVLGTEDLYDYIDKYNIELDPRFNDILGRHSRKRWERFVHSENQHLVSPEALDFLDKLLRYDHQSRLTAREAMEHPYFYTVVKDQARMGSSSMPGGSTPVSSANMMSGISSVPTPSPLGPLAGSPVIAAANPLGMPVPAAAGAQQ
Outline: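 KINOMEscan competitive binding profile at 1 μM inhibitor. Remaining target binding reported as percent of DMSO control.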

[10] = biological target: Serine/threonine-protein kinase Nek11 (Homo sapiens) (UniProt Q8NG66); assay: Binding affinity to wild-type human partial length NEK11 (M1 to E313 residues) expressed in mammalian expression system assessed as remaining unbound target protein level at 1000 nM by Kinomescan method relative to control
Serine/threonine-protein kinase Nek11 (Homo sapiens), sequence (Q8NG66 whole entry, the tested form may be a part): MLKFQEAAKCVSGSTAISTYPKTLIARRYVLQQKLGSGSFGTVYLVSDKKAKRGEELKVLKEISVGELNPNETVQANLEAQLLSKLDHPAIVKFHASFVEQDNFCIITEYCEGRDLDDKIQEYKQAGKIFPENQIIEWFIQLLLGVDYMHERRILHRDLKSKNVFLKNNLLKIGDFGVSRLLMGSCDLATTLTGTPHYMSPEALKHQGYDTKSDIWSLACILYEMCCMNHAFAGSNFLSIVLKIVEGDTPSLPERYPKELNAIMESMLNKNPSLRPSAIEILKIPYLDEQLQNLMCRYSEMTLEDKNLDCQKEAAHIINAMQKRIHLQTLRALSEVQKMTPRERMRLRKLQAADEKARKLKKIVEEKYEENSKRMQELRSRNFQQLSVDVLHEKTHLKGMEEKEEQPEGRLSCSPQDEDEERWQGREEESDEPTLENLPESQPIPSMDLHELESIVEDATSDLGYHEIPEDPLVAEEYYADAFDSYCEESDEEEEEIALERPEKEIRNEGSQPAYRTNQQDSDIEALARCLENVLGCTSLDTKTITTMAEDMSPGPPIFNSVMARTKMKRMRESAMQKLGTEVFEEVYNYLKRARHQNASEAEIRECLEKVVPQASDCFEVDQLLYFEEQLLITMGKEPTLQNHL

[11] = Clearance in Sprague-Dawley rat at 3 mg/kg, iv by LC-MS/MS analysis; assay type: ADME, organism-based; settings: in vivo
[12] = biological target: Casein kinase I isoform alpha (Homo sapiens) (UniProt P48729); assay: Binding affinity to wild-type human partial length CSNK1A1 (M1 to L450 residues) expressed in mammalian expression system assessed as remaining unbound target protein level at 1000 nM by Kinomescan method relative to control
Outline: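 KINOMEscan competition binding profile across a panel of 468 kinases and mutants, with the inhibitor tested at a single concentration of 1 μM. Binding is reported as percent of control, meaning signal relative to a DMSO control.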

[13] = system: Tyrosine-protein kinase ABL1 (Homo sapiens), P00519 [F317I]; assay: Binding affinity to human phosphorylated ABL1 F317I mutant (S229 to K512 residues) expressed in mammalian expression system assessed as remaining unbound target protein level at 1000 nM by Kinomescan method relative to control; outline: as §1
[14] = biological target: Serine/threonine-protein kinase 3 (Homo sapiens) (UniProt Q13188); assay: Binding affinity to wild-type human partial length MST2 (D17 to E318 residues) expressed in bacterial expression system assessed as remaining unbound target protein level at 1000 nM by Kinomescan method relative to control; outline: as §3
Serine/threonine-protein kinase 3 (Homo sapiens), sequence (Q13188 whole entry, the tested form may be a part): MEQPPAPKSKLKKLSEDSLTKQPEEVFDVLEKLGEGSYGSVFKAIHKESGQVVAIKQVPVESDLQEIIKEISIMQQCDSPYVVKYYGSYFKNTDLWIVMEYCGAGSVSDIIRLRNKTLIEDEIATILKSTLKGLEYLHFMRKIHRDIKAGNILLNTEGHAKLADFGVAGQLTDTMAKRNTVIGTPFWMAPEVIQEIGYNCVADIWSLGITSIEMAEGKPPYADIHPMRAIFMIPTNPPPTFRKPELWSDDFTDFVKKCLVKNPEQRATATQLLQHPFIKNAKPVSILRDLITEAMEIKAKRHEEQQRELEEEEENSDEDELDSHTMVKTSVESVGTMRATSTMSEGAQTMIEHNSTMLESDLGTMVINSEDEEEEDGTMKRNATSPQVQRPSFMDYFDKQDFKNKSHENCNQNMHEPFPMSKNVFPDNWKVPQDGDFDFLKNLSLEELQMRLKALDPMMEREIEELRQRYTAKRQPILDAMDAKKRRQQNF

[15] = Cmax in mouse at 3 mg/kg, iv by LC-MS/MS analysis; assay type: ADME, organism-based; design: dose 3 mg/kg, route intravenous; settings: in vivo
[16] = biological target: Serine/threonine-protein kinase Sgk1 (Homo sapiens) (UniProt O00141); assay: Binding affinity to wild-type human partial length SGK (I60 to L431 residues) expressed in mammalian expression system assessed as remaining unbound target protein level at 1000 nM by Kinomescan method relative to control
Serine/threonine-protein kinase Sgk1 (Homo sapiens), sequence (O00141 whole entry, the tested form may be a part): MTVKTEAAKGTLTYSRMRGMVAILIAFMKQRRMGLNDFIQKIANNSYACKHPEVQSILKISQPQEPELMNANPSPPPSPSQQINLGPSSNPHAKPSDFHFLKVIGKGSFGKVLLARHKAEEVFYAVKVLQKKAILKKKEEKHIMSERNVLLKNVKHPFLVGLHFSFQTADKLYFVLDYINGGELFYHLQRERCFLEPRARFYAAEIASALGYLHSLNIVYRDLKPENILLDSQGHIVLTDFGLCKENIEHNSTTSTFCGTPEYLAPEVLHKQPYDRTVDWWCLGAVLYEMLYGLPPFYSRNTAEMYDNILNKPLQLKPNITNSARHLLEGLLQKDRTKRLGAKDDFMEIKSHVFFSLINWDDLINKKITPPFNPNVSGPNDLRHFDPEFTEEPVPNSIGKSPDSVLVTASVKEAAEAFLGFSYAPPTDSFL

[17] = biological target: Homeodomain-interacting protein kinase 2 (Homo sapiens) (UniProt Q9H2X6); assay: Binding affinity to wild-type human partial length HIPK2 (M153 to S564 residues) expressed in mammalian expression system assessed as remaining unbound target protein level at 1000 nM by Kinomescan method relative to control; outline: as §3
Homeodomain-interacting protein kinase 2 (Homo sapiens), sequence (Q9H2X6 whole entry, looked up, the tested form may be a part): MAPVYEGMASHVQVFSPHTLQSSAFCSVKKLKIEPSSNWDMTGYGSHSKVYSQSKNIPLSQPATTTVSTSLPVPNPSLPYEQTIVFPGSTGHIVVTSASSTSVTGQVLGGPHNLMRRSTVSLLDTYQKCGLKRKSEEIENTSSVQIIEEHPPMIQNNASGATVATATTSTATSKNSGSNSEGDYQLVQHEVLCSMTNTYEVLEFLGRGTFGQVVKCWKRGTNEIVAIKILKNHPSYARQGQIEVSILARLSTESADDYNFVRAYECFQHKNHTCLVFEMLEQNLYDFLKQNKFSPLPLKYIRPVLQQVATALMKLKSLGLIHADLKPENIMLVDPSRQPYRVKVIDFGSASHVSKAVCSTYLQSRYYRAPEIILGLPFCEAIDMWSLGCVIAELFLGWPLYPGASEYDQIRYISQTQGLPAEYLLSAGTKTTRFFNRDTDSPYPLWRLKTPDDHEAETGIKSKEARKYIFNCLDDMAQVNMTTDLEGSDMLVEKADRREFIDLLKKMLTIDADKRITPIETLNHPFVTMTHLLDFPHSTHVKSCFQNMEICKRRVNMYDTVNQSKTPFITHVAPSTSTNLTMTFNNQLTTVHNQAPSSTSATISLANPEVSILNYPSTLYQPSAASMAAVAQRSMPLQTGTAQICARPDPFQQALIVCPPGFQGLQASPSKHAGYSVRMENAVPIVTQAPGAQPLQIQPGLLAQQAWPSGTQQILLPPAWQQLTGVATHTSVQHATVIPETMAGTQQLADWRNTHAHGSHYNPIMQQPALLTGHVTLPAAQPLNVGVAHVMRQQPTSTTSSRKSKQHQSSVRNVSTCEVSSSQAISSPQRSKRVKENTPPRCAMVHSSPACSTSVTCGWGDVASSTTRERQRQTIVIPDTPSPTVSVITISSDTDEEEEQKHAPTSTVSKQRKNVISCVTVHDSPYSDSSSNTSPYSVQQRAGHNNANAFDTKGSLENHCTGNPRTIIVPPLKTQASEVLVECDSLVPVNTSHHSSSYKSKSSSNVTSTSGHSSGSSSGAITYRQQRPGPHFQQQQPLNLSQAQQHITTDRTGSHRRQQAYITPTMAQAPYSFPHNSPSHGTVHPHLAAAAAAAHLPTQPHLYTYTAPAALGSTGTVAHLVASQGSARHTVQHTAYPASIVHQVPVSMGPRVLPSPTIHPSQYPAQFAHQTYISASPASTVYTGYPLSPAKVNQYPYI

[18] = AUC (0 to infinity) in mouse at 3 mg/kg, iv by LC-MS/MS analysis; assay type: ADME, organism-based; design: dose 3 mg/kg, route intravenous, time infinity; settings: in vivo
Outline: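 Non-compartmental PK. Male SD rats 190-210 g, mice and beagle dogs acclimatized one week, fasted 12 h with water, split into iv and po groups (mice 48, rats 6, dogs 6). iv 3/3/2 mg/kg (mice/rats/dogs); po 10/20/10 mg/kg; vehicle DMSO in 5% glucose water. Blood at 2 or 5 to 720 min; plasma protein-precipitated with methanol, caffeine internal standard, LC-MS/MS.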

[19] = biological target: Ephrin type-B receptor 6 (Homo sapiens) (UniProt O15197); assay: Binding affinity to wild-type human partial length EPHB6 (Q634 to P948 residues) expressed in mammalian expression system assessed as remaining unbound target protein level at 1000 nM by Kinomescan method relative to control

Calcium/calmodulin-dependent protein kinase kinase 1 (Homo sapiens), sequence (Q8N5S9 whole entry, looked up, the tested form may be a part): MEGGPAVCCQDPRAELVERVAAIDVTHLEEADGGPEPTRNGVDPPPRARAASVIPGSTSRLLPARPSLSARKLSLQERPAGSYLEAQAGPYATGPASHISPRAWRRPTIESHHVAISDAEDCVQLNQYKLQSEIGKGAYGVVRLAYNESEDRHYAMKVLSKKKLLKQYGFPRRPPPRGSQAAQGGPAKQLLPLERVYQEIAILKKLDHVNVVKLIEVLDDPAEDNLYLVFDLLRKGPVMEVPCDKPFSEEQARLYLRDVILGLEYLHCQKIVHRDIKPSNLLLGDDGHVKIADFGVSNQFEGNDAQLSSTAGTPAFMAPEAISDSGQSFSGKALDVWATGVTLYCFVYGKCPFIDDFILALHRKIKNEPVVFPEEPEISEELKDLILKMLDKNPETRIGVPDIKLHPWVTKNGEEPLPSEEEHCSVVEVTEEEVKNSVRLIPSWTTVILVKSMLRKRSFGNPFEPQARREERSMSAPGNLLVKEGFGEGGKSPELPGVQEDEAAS

In the case of `COCCN[C@H]1CC[C@H](Nc2cc(-c3csc(NCC4(C#N)CCOCC4)n3)c(Cl)cn2)CC1`, the Activity [1] is reported as 84%, the Activity [2] is reported as 95% and the Activity [3] is reported as 96%. For the same compound, the Activity [4] was 85%, the Activity [5] was 100% and the Activity [6] was 95%. For the same compound, the Activity [7] was 84%, the Activity (Mus musculus) was “Non-Toxic” and the Activity [8] was 87%. The IC50 (CDK8/Cyclin C) was > 10 µM, the Activity [9] was 81% and the Activity [10] was 97%. For the same compound, the clearance [11] was 75.8 mL/min/kg, the Activity [12] was 99% and the Activity [13] was 100%. It also gave an Activity [14] of 69%, a Cmax [15] of 573 ng/mL and an Activity [16] of 70%. For the same compound, the Activity [17] was 74%, the AUC(0-inf) [18] was 408 ng·h/mL and the Activity [19] was 85%.
